Measured values from publication PMC11319731 (Nature Communications, 2024).

Experiments:
[1] = target: PD-L1 in HCT116 cells (Homo sapiens, UniProt Q9NZQ7); assay: Immunofluorescence; format: cell-based; details: HCT116, incubation for 10 h, LSCM
How it was run: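 HCT116 colon cancer cells were exposed to test peptide carrying an N-terminal Arg6 cell-penetrating hexamer, or to an Arg6-tagged random-sequence control peptide. PD-L1 was labelled with red dye and HSC70 or LAMP2 with green dye, and cells were imaged by laser scanning confocal microscopy (10 h incubation stated for the HSC70 pairing). Intensity profiles were plotted along a line, with colocalization given as Pearson's R.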

[2] = system: PD-L2, B7H3 (CD276), B7H4, Vista; assay: Western blot of other PD-L1 family proteins in HCT116; format: cell-based; details: 5μM Arg6-MPHP, HCT116, WB

Chain of PD-L1 in HCT116 cells (Q9NZQ7 19-290): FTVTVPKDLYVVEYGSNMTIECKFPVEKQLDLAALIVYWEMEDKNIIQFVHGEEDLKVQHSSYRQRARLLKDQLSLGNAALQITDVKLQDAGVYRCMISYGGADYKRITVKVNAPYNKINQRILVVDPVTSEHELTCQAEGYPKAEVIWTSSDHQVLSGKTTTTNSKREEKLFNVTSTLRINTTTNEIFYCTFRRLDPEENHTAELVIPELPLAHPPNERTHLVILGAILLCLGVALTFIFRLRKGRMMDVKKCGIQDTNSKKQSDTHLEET

- colocalization of PD-L1 and HSC70 [1]: conspicuous colocalization
SMILES: C[C@H](O)[C@@H](NC(=O)[C@H]1CCCN1C(=O)[C@@H](CCCCN)NC(=O)[C@@H](CO)NC(=O)[C@@H](Cc1ccc(O)cc1)NC(=O)[C@@H](CC(N)=O)NC(=O)CCOCCOCCOCCNC(=O)[C@H](CCC(N)=O)NC(=O)[C@H](CCCNC(=N)N)NC(=O)[C@H](Cc1ccccc1)NC(=O)[C@H](CCC(=O)O)NC(=O)[C@H](CCCCN)NC(=O)[C@H](CS)NC(=O)[C@H](CCCNC(=N)N)NC(=O)[C@H](CCCNC(=N)N)NC(=O)[C@H](CCCNC(=N)N)NC(=O)[C@H](CCCNC(=N)N)NC(=O)[C@H](CCCNC(=N)N)NC(=O)[C@@H](N)CCCNC(=N)N)C(=O)N[C@H](CC(=O)O)C(=O)N[C@H](CCCNC(=N)N)C(=O)N[C@H](CCC(N)=O)C(=O)N[C@H](Cc1ccc(O)cc1)C(=O)N[C@H](Cc1c[nH]cn1)C(=O)N[C@H](Cc1ccccc1)C(=O)O [Arg6-MPHP]
- impact on other PD-L1 family proteins (PD-L2, B7H3 (CD276), B7H4, Vista) [2]: negligible
